# Measured values from ChEMBL document CHEMBL3808312, “Bioactive Constituents of Glycyrrhiza uralensis (Licorice): Discovery of the Effective Components of a Traditional Herbal Medicine” (J Nat Prod, 2016).
# pIC50: −log10 of the molar value. Activity calls are given as the source filed them. The calls are words filed in the database; no cut-off is given here.
# What was measured:
# [1] = molecular target: T1, Nuclear factor erythroid 2-related factor 2 (Homo sapiens) (UniProt Q16236); assay: Activation of NRF2 transcription in human HepG2C8 cells at 10 uM after 6 hrs by luciferase reporter gene assay relative to control; format: cell-based
# T1 sequence (whole entry): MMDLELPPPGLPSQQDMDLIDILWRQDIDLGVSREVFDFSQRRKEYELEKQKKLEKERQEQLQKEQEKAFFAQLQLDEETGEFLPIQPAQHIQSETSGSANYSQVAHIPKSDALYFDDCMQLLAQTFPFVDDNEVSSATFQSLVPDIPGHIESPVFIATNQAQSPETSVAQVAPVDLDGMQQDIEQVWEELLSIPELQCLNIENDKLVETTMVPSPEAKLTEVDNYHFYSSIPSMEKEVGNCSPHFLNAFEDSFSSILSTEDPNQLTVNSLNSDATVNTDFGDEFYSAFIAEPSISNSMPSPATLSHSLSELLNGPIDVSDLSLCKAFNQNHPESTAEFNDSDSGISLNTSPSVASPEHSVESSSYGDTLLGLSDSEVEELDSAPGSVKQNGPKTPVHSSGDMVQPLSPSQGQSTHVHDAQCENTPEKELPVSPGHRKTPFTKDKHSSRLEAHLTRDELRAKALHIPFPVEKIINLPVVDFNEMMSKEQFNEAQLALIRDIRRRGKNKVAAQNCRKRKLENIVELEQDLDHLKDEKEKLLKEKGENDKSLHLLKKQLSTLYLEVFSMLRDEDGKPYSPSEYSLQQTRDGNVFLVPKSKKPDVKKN
# In short: (§1)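 Luciferase reporter in HepG2C8 cells, which are HepG2 stably transfected with an Nrf2 luciferase reporter and grown in MEM. Screened at 10 μM, with dose-response over 2.5−40 μM. Activity expressed as fold of control. tBHQ positive control.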
# [2] = molecular target: T1, Nuclear factor erythroid 2-related factor 2 (Homo sapiens); assay: Activation of NRF2 transcription in human HepG2C8 cells at 100 uM after 6 hrs by luciferase reporter gene assay relative to control; format: cell-based
# SW480 [3] = assay: Inhibition of NFkappaB transcription in human SW480 cells at 10 uM by luciferase reporter gene assay; format: cell-based
# In short: (§2)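 SW480 cells (RPMI1640) stably transfected with an NF-κB luciferase reporter. […] MG132 positive control.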
# [4] = (§3) Inhibition of NFkappaB transcription in human SW480 cells at by luciferase reporter gene assay; format: cell-based; in short: as §2
# SW480 [5] = assay: as §3; format: cell-based; in short: as §2
# [6] = molecular target: T2, Tyrosine-protein phosphatase non-receptor type 1 (Homo sapiens) (UniProt P18031); assay: Inhibition of recombinant human PTP1B assessed as hydrolysis of p-nitrophenyl phosphate at 25 uM after 30 mins relative to control
# T2 sequence (whole entry): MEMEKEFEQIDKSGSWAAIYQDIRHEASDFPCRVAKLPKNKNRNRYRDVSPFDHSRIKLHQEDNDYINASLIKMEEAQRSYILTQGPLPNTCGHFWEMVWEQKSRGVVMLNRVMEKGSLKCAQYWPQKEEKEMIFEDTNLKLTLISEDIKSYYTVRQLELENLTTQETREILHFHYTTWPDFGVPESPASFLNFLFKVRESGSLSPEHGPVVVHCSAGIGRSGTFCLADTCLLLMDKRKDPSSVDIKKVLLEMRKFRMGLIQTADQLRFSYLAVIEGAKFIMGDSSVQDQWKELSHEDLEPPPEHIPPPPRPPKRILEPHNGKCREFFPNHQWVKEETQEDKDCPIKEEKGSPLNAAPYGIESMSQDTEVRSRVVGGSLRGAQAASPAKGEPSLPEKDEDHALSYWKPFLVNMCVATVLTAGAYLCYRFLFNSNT
# [7] = molecular target: T3, Tyrosinase (Homo sapiens) (UniProt P14679); assay: Inhibition of tyrosinase (unknown origin) using L-tyrosine as substrate assessed as oxidation of L-tyrosine at 20 uM after 15 mins
# T3 sequence (whole entry): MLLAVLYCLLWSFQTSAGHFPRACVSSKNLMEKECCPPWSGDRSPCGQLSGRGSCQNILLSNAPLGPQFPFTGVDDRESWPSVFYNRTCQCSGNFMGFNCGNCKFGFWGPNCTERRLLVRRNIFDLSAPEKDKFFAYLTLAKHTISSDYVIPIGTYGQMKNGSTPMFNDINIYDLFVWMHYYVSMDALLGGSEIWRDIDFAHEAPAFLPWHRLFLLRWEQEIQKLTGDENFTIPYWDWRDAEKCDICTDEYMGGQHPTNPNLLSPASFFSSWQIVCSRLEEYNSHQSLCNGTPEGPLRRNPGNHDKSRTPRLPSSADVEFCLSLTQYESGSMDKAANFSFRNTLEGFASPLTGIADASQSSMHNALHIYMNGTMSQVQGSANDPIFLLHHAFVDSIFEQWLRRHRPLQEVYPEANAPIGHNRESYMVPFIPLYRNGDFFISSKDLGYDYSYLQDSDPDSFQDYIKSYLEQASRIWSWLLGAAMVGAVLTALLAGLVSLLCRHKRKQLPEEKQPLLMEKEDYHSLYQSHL
# In short: (§4)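 Tyrosinase at 333 U/mL (stock) in 45 mM sodium phosphate, pH 6.6, with 2 mM L-tyrosine (stock). Incubated 37 °C for 15 min; oxidation read at 492 nm. Screened at 20 μM; dose-response for IC50. Glyasperin C positive control.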
# Tyrosinase = molecular target: T4, Tyrosinase (Homo sapiens, UniProt P14679); assay: Inhibition of tyrosinase (unknown origin) using L-tyrosine as substrate assessed as oxidation of L-tyrosine after 15 mins; in short: as §4
# T4 sequence (P14679 whole entry): T3 sequence (whole entry)
# Influenza A virus = assay: Antiviral activity against Influenza A virus A/WSN/33(H1N1) infected in MDCK cells at 100 uM preincubated with virus for 15 mins followed by cells addition measured at 36 hrs post infection; format: functional, A/WSN/1933(H1N1)
# In short: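 MDCK canine kidney cells grown in DMEM and infected with influenza A/WSN/33 (H1N1). Compounds screened at 100 μM. Oseltamivir phosphate served as the positive control.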
# RAW264.7 [8] = assay: Antiinflammatory activity in mouse RAW264.7 cells assessed as inhibition of LPS-induced nitric oxide production at 10 uM after 24 hrs by Griess assay; format: functional; settings: for inhibition at 10 µM: RAW264.7, 24 h
# In short: (§5)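 RAW264.7 cells plated at 1.2 × 10^5/well in RPMI1640 and co-treated with compound and 1 μg/mL LPS for 24 h. Nitrite in medium read with Griess reagent (sulfanilamide/naphthylethylenediamine, phosphoric acid) after 15 min at 37 °C, absorbance 540 nm. […] Curcumin positive control.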
# RAW264.7 [9] = assay: Antiinflammatory activity in mouse RAW264.7 cells assessed as inhibition of LPS-induced nitric oxide production after 24 hrs by Griess assay; format: functional, cell-based; settings: RAW264.7, 24 h; in short: as §5
# Acetylcholinesterase [10] = molecular target: T5, Acetylcholinesterase (Homo sapiens, UniProt P22303); assay: Inhibition AChE (unknown origin) using ATCI as substrate assessed as hydrolysis of ATCI at 25 uM measured every 1 min for 10 times
# In short: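 Commercial AChE (added as 0.025 U/mL solution) in Tris-HCl (30 mM, pH 8.0) with DTNB (added as 0.26 mM) and ATCI substrate (added as 0.2 mM); 200 μL mixture at room temperature. Thiocholine release read at 405 nm every min, 10 reads; linear slope taken as rate. Screening at 25 μM; galanthamine positive control.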
# HepG2 [11] = assay: Cytotoxicity against human HepG2 cells assessed as reduction in cell viability after 24 hrs by MTS assay; format: functional, cell-based; settings: HepG2, 24 h
# In short: (§6)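 Cells seeded at 5 × 10^3/well and cultured overnight, then exposed to compounds for 24 h. Viability read by MTS. Media: SW480 in RPMI1640, A549 in DMEM, MCF7 in MEM. […] Irinotecan positive control.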
# SW480 [12] = assay: Cytotoxicity against human SW480 cells assessed as reduction in cell viability after 24 hrs by MTS assay; format: functional, cell-based; settings: SW480, 24 h; in short: as §6
# A549 = assay: Cytotoxicity against human A549 cells assessed as reduction in cell viability after 24 hrs by MTS assay; format: functional, cell-based; settings: A549, 24 h; in short: as §6
# MCF7 = assay: Cytotoxicity against human MCF7 cells assessed as reduction in cell viability after 24 hrs by MTS assay; format: functional, cell-based; settings: MCF7, 24 h; in short: as §6
# [13] = molecular target: T6, Tyrosine-protein phosphatase non-receptor type 1 (Homo sapiens, UniProt P18031); assay: Inhibition of recombinant human PTP1B assessed as hydrolysis of p-nitrophenyl phosphate
# T6 sequence (P18031 whole entry): T2 sequence (whole entry)
# MDCK = assay: Cytotoxicity against MDCK cells after 36 hrs; format: cell-based, Canis lupus familiaris; settings: dog
# [14] = molecular target: T2, Tyrosine-protein phosphatase non-receptor type 1 (Homo sapiens); settings: 5 uM
# [15] = molecular target: T1, Nuclear factor erythroid 2-related factor 2 (Homo sapiens); assay: Activation of NRF2 transcription in human HepG2C8 cells after 6 hrs by luciferase reporter gene assay; format: cell-based; in short: as §1
# HepG2 [16] = assay: Toxicity in human HepG2 cells at 20 to 40 uM; format: cell-based; settings: hepg2, 40 µM
# [17] = molecular target: T1, Nuclear factor erythroid 2-related factor 2 (Homo sapiens); assay: Inhibition of NRF2 transcription in human HepG2C8 cells at 10 uM after 6 hrs by luciferase reporter gene assay relative to control; format: cell-based; in short: as §1
# Acetylcholinesterase [18] = molecular target: T5, Acetylcholinesterase; assay: Inhibition AChE (unknown origin) using ATCI as substrate assessed as hydrolysis of ATCI after 10 mins measured every 1 min for 10 times
# RAW264.7 [19] = assay: Antiinflammatory activity in mouse RAW264.7 cells assessed as inhibition of LPS-induced nitric oxide production at 20 uM after 24 hrs by Griess assay; format: functional; settings: RAW264.7, 24 h; in short: as §5
# T5 sequence (P22303 whole entry): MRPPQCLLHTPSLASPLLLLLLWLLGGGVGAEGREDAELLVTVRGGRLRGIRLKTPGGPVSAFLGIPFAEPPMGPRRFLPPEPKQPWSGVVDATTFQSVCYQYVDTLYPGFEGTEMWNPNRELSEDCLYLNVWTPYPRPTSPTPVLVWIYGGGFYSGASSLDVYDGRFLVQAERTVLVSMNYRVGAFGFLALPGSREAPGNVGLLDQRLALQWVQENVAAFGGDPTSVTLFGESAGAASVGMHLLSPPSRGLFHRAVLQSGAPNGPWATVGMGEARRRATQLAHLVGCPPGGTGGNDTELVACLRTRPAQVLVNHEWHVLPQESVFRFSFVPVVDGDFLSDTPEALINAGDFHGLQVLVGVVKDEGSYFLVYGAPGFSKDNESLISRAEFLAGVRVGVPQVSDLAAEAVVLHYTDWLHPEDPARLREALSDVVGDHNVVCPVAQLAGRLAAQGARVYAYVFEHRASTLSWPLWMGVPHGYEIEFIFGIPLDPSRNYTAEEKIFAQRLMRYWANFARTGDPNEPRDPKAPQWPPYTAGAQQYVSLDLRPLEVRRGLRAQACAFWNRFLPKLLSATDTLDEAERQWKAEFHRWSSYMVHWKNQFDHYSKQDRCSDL
smiles,measurement,setting,value
CC(C)(C)c1cc(O)ccc1O,fold change (FC),[1],1.51
same,fold change (FC),[2],4.34
COc1ccc2c(c1)OC1C2COC2=CC(=O)CCC21O (centres undefined),inhibition,SW480 [3],> 30%
same,pIC50,[4],4.77
same,inhibition,SW480 [5],Dose-dependent effect
same,inhibition,[6],inactive
COc1c(CC=C(C)C)c(O)cc2c1C[C@H](c1ccc(O)cc1O)CO2 [GLYASPERIN C],inhibition,[7],> 95%
same,pIC50,Tyrosinase,6.75
COc1c2c(cc(O)c1CC=C(C)C)OCC(c1ccc(O)cc1O)=C2,Activity,Influenza A virus,>30%
same,fold change (FC),[1],4.7
same,inhibition at 10 µM,RAW264.7 [8],> 50%
same,pIC50,RAW264.7 [9],5.09
same,inhibition,[7],inactive
CC(C)=CCc1c(O)ccc(-c2coc3cc(O)c(CC=C(C)C)c(O)c3c2=O)c1O,inhibition,Acetylcholinesterase [10],71%
same,pIC50,HepG2 [11],5.96
same,pIC50,SW480 [12],5.19
same,pIC50,A549,5.15
same,pIC50,MCF7,5.22
same,inhibition,[6],> 95%
same,pIC50,[13],6.40
same,Activity,MDCK,Toxic
COc1c(-c2ccc(O)c(CC=C(C)C)c2)oc2cc(O)cc(O)c2c1=O,inhibition at 10 µM,RAW264.7 [8],> 50%
same,pIC50,RAW264.7 [9],4.92
same,inhibition,[6],85%
C[C@H]1[C@H](C)CC[C@]2(C(=O)O)CC[C@]3(C)C(=CC[C@@H]4[C@@]5(C)CC[C@H](O)C(C)(C)[C@@H]5CC[C@]43C)[C@H]12,inhibition,[14],45%
CC(C)=CCc1cc(-c2coc3cc(O)c(CC=C(C)C)c(O)c3c2=O)cc(O)c1O,pIC50,HepG2 [11],5.36
same,pIC50,SW480 [12],5.19
same,pIC50,A549,5.19
same,pIC50,MCF7,5.18
same,inhibition,[6],> 95%
same,pIC50,[13],5.52
same,Activity,MDCK,Toxic
COc1c(CC=C(C)C)c(O)cc2oc(-c3ccc(O)cc3O)cc12 [LICOCOUMARONE],Activity,Influenza A virus,>30%
same,pIC50,RAW264.7 [9],5.07
same,inhibition,SW480 [3],> 30%
same,pIC50,[4],5.29
same,inhibition,SW480 [5],Dose-dependent effect
same,inhibition,[6],> 90%
CC(C)=CCc1c(O)cc2occ(-c3ccc(O)cc3O)c(=O)c2c1O [UNCINANONE A],Activity,Influenza A virus,>30%
same,fold change (FC),[1],6.68
same,Activity,[15],Dose-dependent effect
same,Activity,HepG2 [16],Toxic
COc1c2c(cc3c1CCC(C)(C)O3)OC[C@@H](c1ccc(O)c(CCC(C)(C)O)c1O)C2,inhibition,[17],76%
COc1c(CC=C(C)C)c(O)cc2c1C[C@H](c1ccc(O)c(CC=C(C)C)c1O)CO2 [LICORICIDIN],pIC50,Acetylcholinesterase [18],4.81
same,inhibition,Acetylcholinesterase [10],82%
same,pIC50,HepG2 [11],6.52
same,pIC50,SW480 [12],5.15
same,pIC50,A549,5.16
same,pIC50,MCF7,5.28
same,inhibition,[6],> 95%
same,Activity,MDCK,Toxic
COc1cc2oc(-c3ccc(O)cc3O)cc2c(OC)c1CC=C(C)C,Activity,Influenza A virus,>30%
same,inhibition,RAW264.7 [8],inactive
same,inhibition,[6],> 90%
COc1cc2occ(-c3ccc(O)cc3O)c(=O)c2c(O)c1CC=C(C)C,pIC50,Acetylcholinesterase [18],5.00
same,inhibition,Acetylcholinesterase [10],83%
COc1cc2c(c(OC)c1CC=C(C)C)C1c3ccc(O)cc3OC1(O)CO2 (centres undefined),inhibition,SW480 [3],> 30%
same,pIC50,[4],4.61
same,inhibition,SW480 [5],Dose-dependent effect
O=c1c(O)c(-c2ccc(O)cc2)oc2cc(O)cc(O)c12 [KAEMPFEROL],inhibition,[7],> 95%
same,pIC50,Tyrosinase,6.00
COc1cc(/C=C/C(=O)CC(=O)/C=C/c2ccc(O)c(OC)c2)ccc1O [CURCUMIN],inhibition at 10 µM,RAW264.7 [8],12%
same,inhibition at 20 µM,RAW264.7 [19],53%
same,pIC50,RAW264.7 [9],4.72
